Assay results: publication PMC5856940 (Saudi Pharmaceutical Journal : SPJ, 2018)

Assays:
HEK293T cells [1] = test: Cytotoxicity screening of AHAMCs, trypan blue exclusion assay; assay type: cell-based, Human; conditions: 25 mM, 24 h
Outline: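 HEK293T cells were grown in DMEM with 10% FBS, 1mM pyruvate and antibiotics/antifungal at 37 °C and 5% CO2. Cells were seeded at 1 × 10^6 per well, grown 24 h, then given fresh medium. Test compound (100 mM DMSO stock, diluted in DMSO then dH2O) was added at 25 mM for 24 h. Cells were trypsinised (0.5%) and live/dead cells counted by trypan blue on a Bürker hemocytometer under bright field.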

HEK293T cells [2] = test: Differentiation of apoptosis and necrosis by PI staining; assay type: cell-based, Human; conditions: for cell death compared to the other compounds: IC50, 24 and 48 h
Outline: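 HEK293T cells (1 × 10^6 per well) were grown 24 h, then resuspended in medium with test compound at one fixed concentration for 24 or 48 h. Cells were washed three times in DPBS, trypsinised, washed again, and stained 5 min with 1 mg/mL PI in 2× SSC. Nuclei were imaged by confocal microscopy (ex 535, em 617 nm) and scored as apoptotic or necrotic. About 100 cells were counted per sample, with three technical and biological repeats.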

HEK293T cells [3] = test: Dose-dependent response; assay type: cell-based, Human; conditions: 24 h; for cytotoxicity at higher concentrations: 50 and 100 mM; for IC50: cell death, trypan blue, 6.25-100 mM
Outline: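 HEK293T cells were seeded at 1 × 10^6 per well and grown 24 h. Medium was replaced with medium holding test compound at 6.25, 12.5, 25, 50 or 100 mM for 24 h. Read-out was trypan blue exclusion, with % cell death = dead/total cells × 100. IC50 was taken from a fitted concentration–effect curve. Three technical and biological repeats were done.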

HEK293T cells [4] = test: Externalized phosphatidylserine, Annexin-V staining; assay type: cell-based, Human
Outline: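 HEK293T cells were exposed to test compound for 24 or 48 h, trypsinised, washed three times in DPBS and resuspended in annexin-binding buffer. Alexa Fluor 350 Annexin-V conjugate was added for 15 min at 37 °C, and cells were washed in binding buffer. Imaging was by confocal microscopy (ex 346, em 442 nm). About 100 cells were analysed per sample, with three technical and biological repeats.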

U-87 MG cells = test: Cytotoxicity in glioma cells, trypan blue assay; assay type: cell-based, Human; conditions: 100 µM, 24 h
Outline: (§1)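 U-87 MG cells were grown in MEM with L-glutamine, and 1321N1 cells in DMEM with L-glutamine plus 2 mM sodium pyruvate. Both media had 10% FBS, penicillin/streptomycin and amphotericin B, at 37 °C and 5% CO2. Cells were seeded at 1 × 10^5 per well, grown 48 h, then exposed 24 h to 100 µM test compound, 0.1% DMSO or 100 µM temozolomide. Cells were trypsinised and scored by trypan blue. Biological and technical repeats were run.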

1321N1 cells = test: Cytotoxicity in glioma cells, trypan blue assay; assay type: cell-based, Human; conditions: 1321N1, 100 µM, 24 h
Outline: as §1

[5] = tested on: Syrian Hamster Embryo (SHE) cells; conditions: 60 µM ref Hahnel et al., 1999; cited from earlier work

2-(2-(2,4-dioxopentan-3-ylidene)hydrazinyl)phenylarsonic acid [Compound 12]
cytotoxicity (HEK293T cells [1]): ≤ 30%

2-(2-(2-hydroxy-4-nitrophenyl)hydrazono)-2H-indene-1,3-dione [Compound 2]
cytotoxicity (HEK293T cells [1]): ≤ 30%

4-hydroxy-5-(2-(2,4,6-trioxo-tetrahydro-pyrimidin-5(6H) ylidene)hydrazinyl)benzene-1,3-disulfonic acid [Compound 6]
cell death compared to the other compounds (HEK293T cells [2]): less cell death
cytotoxicity at higher concentrations (HEK293T cells [3]): did not elicit significant cytotoxicity
IC50 (HEK293T cells [3]): 77.08 ± 0.5 mM
cytotoxicity (HEK293T cells [1]): 36%

5-(2-(2,4-dioxopentan-3-ylidene)hydrazinyl)-2,3-dihydrophthalazine-1,4-dione [Compound 13]
cytotoxicity (HEK293T cells [1]): ≤ 30%

5-(2-(2-hydroxy-4-nitrophenyl)hydrazono)pyrimidine-2,4,6(1H,3H,5H)-trione [Compound 7]
cytotoxicity (HEK293T cells [1]): ≤ 30%

5-(2-(2-hydroxyphenyl) hydrazono)pyrimidine-2,4,6(1H,3H,5H)-trione [Compound 5]
apoptotic effect (Annexin-V) (HEK293T cells [4]; 24 h and 48 h): more apoptotic effect compared to the other compounds
lower inhibitory effect compared to temozolomide (U-87 MG cells): 10%
mortality (U-87 MG cells): 10%
apoptosis (HEK293T cells [2]; IC50 of compound, 24 h): about 40%
necrosis (HEK293T cells [2]; IC50 of compound, 24 h): about 20%
apoptosis (HEK293T cells [2]; IC50 of compound, 48 h): ≈ 60%
cell death (HEK293T cells [2]; IC50 of compound, 48 h): ~80%
necrosis (HEK293T cells [2]; IC50 of compound, 48 h): about 20%
cell death (HEK293T cells [3]): ~80%
IC50 (HEK293T cells [3]): 50.9 ± 2.5 mM
higher inhibitory effect compared to temozolomide (1321N1 cells): 10%
mortality (1321N1 cells): 20%
cytotoxicity (HEK293T cells [1]): 46%

5-(2-(4,4-dimethyl-2,6-dioxocyclohexylidene)hydrazinyl)-4-hydroxybenzene-1,3-disulfonic acid [Compound 9]
cell death compared to the other compounds (HEK293T cells [2]): less cell death
cytotoxicity at higher concentrations (HEK293T cells [3]): did not elicit significant cytotoxicity
cytotoxicity (HEK293T cells [1]): 42%

5-chloro-2-hydroxy-3-(2-(2,4,6-trioxo-tetrahydropyrimidin-5(6H)-ylidene)hydrazinyl)benzenesulfonic acid [Compound 4]
cytotoxicity (HEK293T cells [1]): ≤ 30%

5-chloro-3-(2-(4,4-dimethyl-2,6-dioxocyclohexylidene)hydrazinyl)-2-hydroxybenzenesulfonic acid [Compound 8]
level of apoptosis (Annexin-V) (HEK293T cells [4]; 48 h): lower level of apoptosis
apoptosis/necrosis response compared with compound 5 (HEK293T cells [2]; IC50, 48 h): lower response
cell death (HEK293T cells [3]): ~80%
IC50 (HEK293T cells [3]): 75.5 ± 2.3 mM
cytotoxicity (HEK293T cells [1]): 45%

C[C@@H]1Cc2c(Cl)cc(C(=O)N[C@@H](Cc3ccccc3)C(=O)O)c(O)c2C(=O)O1 [Ochratoxin A]
intracellular calcium increase compared to untreated cells [5]: 45%

(E)-3-(2-(1-ethoxy-1,3-dioxobutan-2-ylidene)hydrazinyl)-2-hydroxy-5-nitrobenzenesulfonic acid [Compound 1]
cytotoxicity (HEK293T cells [1]): ≤ 30%

(Z)-5-chloro-2-hydroxy-3-(2-(4,4,4-trifluoro-1,3-dioxo-1-(thiophen-2-yl)butan-2-ylidene)hydrazinyl)benzenesulfonic acid [Compound 3]
cytotoxicity (HEK293T cells [1]): ≤ 30%
